Experimental data reported in ChEMBL document CHEMBL5678814, “Novel Mps1 Kinase Inhibitors with Potent Antitumor Activity” (Mol Cancer Ther, 2016).
The source made the active and inactive calls. The rule behind the calls is not given here.

Legend:
[1] = biological target: Mitogen-activated protein kinase kinase kinase kinase 1 (Homo sapiens, UniProt Q92918); experiment: Binding affinity to HPK1 (unknown origin) assessed as dissociation constant
[2] = biological target: Mitogen-activated protein kinase 10 (Homo sapiens, UniProt P53779); experiment: Binding affinity to JNK3 (unknown origin) assessed as dissociation constant
Mitogen-activated protein kinase 10, sequence (P53779 whole entry): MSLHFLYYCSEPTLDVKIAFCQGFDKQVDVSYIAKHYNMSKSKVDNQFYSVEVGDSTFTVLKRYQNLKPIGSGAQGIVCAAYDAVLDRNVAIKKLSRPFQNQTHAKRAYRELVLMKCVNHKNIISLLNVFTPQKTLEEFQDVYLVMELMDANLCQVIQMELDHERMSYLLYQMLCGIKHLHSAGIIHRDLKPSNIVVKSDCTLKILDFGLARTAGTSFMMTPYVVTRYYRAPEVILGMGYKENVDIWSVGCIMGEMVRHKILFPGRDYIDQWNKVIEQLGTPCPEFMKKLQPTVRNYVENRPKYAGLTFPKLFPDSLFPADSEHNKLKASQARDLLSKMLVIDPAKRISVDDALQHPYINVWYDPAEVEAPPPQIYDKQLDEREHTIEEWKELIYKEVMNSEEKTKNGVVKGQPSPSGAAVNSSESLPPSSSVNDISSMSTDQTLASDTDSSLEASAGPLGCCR

[3] = biological target: Serine/threonine-protein kinase mTOR (Homo sapiens, UniProt P42345); experiment: Binding affinity to MTOR (unknown origin) assessed as dissociation constant
[4] = Antiproliferative activity against human JMSU-1 cells assessed as cell growth inhibition incubated for 96 hrs by MTS assay; format: functional, cell-based; settings: JMSU-1, 96 h
[5] = tested on: KU-19-19; experiment: Antiproliferative activity against human KU-19-19 cells assessed as cell growth inhibition incubated for 96 hrs by MTS assay; format: functional, cell-based; settings: KU-19-19, 96 h
[6] = tested on: RT-112; experiment: Antiproliferative activity against human RT-112 cells assessed as cell growth inhibition incubated for 96 hrs by MTS assay; format: functional, cell-based; settings: RT-112, 96 h
[7] = tested on: HCC70; experiment: Antiproliferative activity against human HCC70 cells assessed as cell growth inhibition incubated for 96 hrs by MTS assay; format: functional, cell-based; settings: HCC70, 96 h
[8] = tested on: NCI-H647; experiment: Antiproliferative activity against human NCI-H647 cells assessed as cell growth inhibition incubated for 96 hrs by MTS assay; format: functional, cell-based; settings: NCI-H647, 96 h
[9] = tested on: NCI-H661; experiment: Antiproliferative activity against human NCI-H661 cells assessed as cell growth inhibition incubated for 96 hrs by MTS assay; format: functional, cell-based; settings: NCI-H661, 96 h
[10] = tested on: NCI-H526; experiment: Antiproliferative activity against human NCI-H526 cells assessed as cell growth inhibition incubated for 96 hrs by MTS assay; format: functional, cell-based; settings: NCI-H526, 96 h
[11] = tested on: OCI-LY19; experiment: Antiproliferative activity against human OCILY19 cells assessed as cell growth inhibition incubated for 96 hrs by MTS assay; format: functional, cell-based; settings: OCI-LY19, 96 h
[12] = tested on: Granta-519; experiment: Antiproliferative activity against human Granta-519 cells assessed as cell growth inhibition incubated for 96 hrs by MTS assay; format: functional, cell-based; settings: Granta-519, 96 h
[13] = tested on: LAPC4; experiment: Antiproliferative activity against human LAPC4 cells assessed as cell growth inhibition incubated for 96 hrs by MTS assay; format: functional, cell-based; settings: LAPC4, 96 h
[14] = tested on: A673; experiment: Antiproliferative activity against human A673 cells assessed as cell growth inhibition incubated for 96 hrs by MTS assay; format: functional, cell-based; settings: A673, 96 h
[15] = tested on: RD; experiment: Antiproliferative activity against human RD cells assessed as cell growth inhibition incubated for 96 hrs by MTS assay; format: functional, cell-based
[16] = tested on: SAOS-2; experiment: Antiproliferative activity against human SAOS-2 cells assessed as cell growth inhibition incubated for 96 hrs by MTS assay; format: functional, cell-based; settings: SAOS-2, 96 h
[17] = tested on: U2OS; experiment: Antiproliferative activity against human U2OS cells assessed as cell growth inhibition incubated for 96 hrs by MTS assay; format: functional, cell-based
[18] = Half life in male CD1 mouse plasma at 0.5 mg/kg, iv measured after 24 hrs by LC/-MS/MS analysis; format: ADME, organism-based
Procedure, shortened: (§1)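 Male CD1 mice received a single iv bolus of 0.5 mg/kg in 1% DMSO/99% plasma. Plasma was sampled at 2, 5, 15, 30 and 45 min and at 1, 2, 4, 6, 8 and 24 h, precipitated with ice-cold acetonitrile (1:5), and supernatants were run by LC/MS-MS. Parameters were estimated from plasma concentration data, with AUC by the log-linear trapezoidal rule.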

[19] = Volume of distribution at steady state in male CD1 mouse plasma at 0.5 mg/kg, iv measured after 24 hrs by LC/-MS/MS analysis; format: ADME, organism-based; settings: read-out: Vdss; procedure, shortened: as §1
[20] = Clearance in male Wistar rat blood at 0.5 mg/kg, iv measured after 24 hrs by LC/-MS/MS analysis; format: ADME, organism-based
[21] = tested on: A2780cis; settings: Homo sapiens, dose 2.5 mg/kg, route po, time 7.0 day
[22] = tested on: LoVo; experiment: Antiproliferative activity against human LoVo cells assessed as cell growth inhibition incubated for 96 hrs by crystal violet staining
[23] = tested on: A-375; experiment: Antiproliferative activity against human A-375 cells assessed as cell growth inhibition incubated for 96 hrs by crystal violet staining; settings: A-375, 96 h
[24] = tested on: L-363; experiment: Antiproliferative activity against human L-363 cells assessed as cell growth inhibition incubated for 96 hrs by crystal violet staining; settings: L-363, 96 h
[25] = tested on: HCT-15; experiment: Antiproliferative activity against human HCT-15 cells assessed as cell growth inhibition incubated for 96 hrs by crystal violet staining; settings: HCT-15, 96 h
[26] = tested on: CAL-33; experiment: Antiproliferative activity against human CAL-33 cells assessed as cell growth inhibition incubated for 96 hrs by crystal violet staining; settings: CAL-33, 96 h
[27] = tested on: NCI-H28; experiment: Antiproliferative activity against human NCI-H28 cells assessed as cell growth inhibition incubated for 96 hrs by crystal violet staining; settings: NCI-H28, 96 h
[28] = tested on: IGROV-1; experiment: Antiproliferative activity against human IGROV-1 cells assessed as cell growth inhibition incubated for 96 hrs by crystal violet staining; settings: IGROV-1, 96 h
[29] = tested on: SK-OV-3; experiment: Antiproliferative activity against human SK-OV-3 cells assessed as cell growth inhibition incubated for 96 hrs by crystal violet staining; settings: SK-OV-3, 96 h
[30] = tested on: NCI-H292; experiment: Antiproliferative activity against human NCI-H292 cells assessed as cell growth inhibition incubated for 96 hrs by crystal violet staining; settings: NCI-H292, 96 h
[31] = tested on: COLO-829; experiment: Antiproliferative activity against human COLO-829 cells assessed as cell growth inhibition incubated for 96 hrs by crystal violet staining; settings: COLO-829, 96 h
[32] = Antiproliferative activity against human A2780cis cells assessed as cell growth inhibition incubated for 96 hrs by crystal violet staining
[33] = tested on: RPMI-2650; experiment: Antiproliferative activity against human RPMI-2650 cells assessed as cell growth inhibition incubated for 96 hrs by crystal violet staining; settings: RPMI-2650, 96 h
[34] = tested on: NCI-H2052; experiment: Antiproliferative activity against human NCI-H2052 cells assessed as cell growth inhibition incubated for 96 hrs by crystal violet staining; settings: NCI-H2052, 96 h
[35] = Antiproliferative activity against human NCI-H2110 cells assessed as cell growth inhibition incubated for 96 hrs by crystal violet staining; settings: NCI-H2110, 96 h
[36] = tested on: MIA PaCa-2; experiment: Antiproliferative activity against human MIA PaCa-2 cells assessed as cell growth inhibition incubated for 96 hrs by crystal violet staining; settings: MIA PaCa-2, 96 h

Mitogen-activated protein kinase kinase kinase kinase 1, sequence (Q92918 whole entry): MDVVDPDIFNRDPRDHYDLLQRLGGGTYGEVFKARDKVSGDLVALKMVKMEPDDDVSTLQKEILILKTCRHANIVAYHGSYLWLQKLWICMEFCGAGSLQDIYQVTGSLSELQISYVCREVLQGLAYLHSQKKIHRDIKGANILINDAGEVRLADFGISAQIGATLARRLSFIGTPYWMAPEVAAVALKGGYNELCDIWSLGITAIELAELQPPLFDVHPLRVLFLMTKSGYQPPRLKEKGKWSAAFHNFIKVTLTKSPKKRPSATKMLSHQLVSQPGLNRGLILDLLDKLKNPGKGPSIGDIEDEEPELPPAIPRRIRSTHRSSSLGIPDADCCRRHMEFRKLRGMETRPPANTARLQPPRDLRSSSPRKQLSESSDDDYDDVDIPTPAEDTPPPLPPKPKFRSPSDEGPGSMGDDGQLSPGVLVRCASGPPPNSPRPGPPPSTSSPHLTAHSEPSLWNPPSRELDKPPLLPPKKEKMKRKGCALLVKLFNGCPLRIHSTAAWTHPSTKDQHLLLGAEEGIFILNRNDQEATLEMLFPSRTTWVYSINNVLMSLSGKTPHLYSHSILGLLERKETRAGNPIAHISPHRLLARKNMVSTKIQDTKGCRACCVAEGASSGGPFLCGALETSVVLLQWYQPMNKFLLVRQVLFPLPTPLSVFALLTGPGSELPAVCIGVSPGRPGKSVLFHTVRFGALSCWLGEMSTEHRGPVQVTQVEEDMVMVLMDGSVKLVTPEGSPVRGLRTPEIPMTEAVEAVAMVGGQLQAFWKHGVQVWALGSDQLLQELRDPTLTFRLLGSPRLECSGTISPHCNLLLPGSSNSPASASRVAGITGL

## COc1cc(S(C)(=O)=O)ccc1Nc1nc2ccc(-c3ccc(NC(=O)[C@H](C)c4ccc(F)cc4)cc3)cn2n1 [BAY-1161909]
[1]
  Kd: 40000 nM
[2]
  Kd: 96 nM
[3]
  Kd: 40000 nM
[4]
  IC50: 89 nM
[5]
  IC50: 86 nM
[6]
  IC50: 83 nM
[7]
  IC50: 87 nM
[8]
  IC50: 570 nM
[9]
  IC50: 260 nM
[10]
  IC50: 100 nM
[11]
  IC50: 61 nM
[12]
  IC50: 240 nM
[13]
  IC50: 130 nM
[14]
  IC50: 93 nM
[15]
  IC50: 260 nM
[16]
  IC50: 520 nM
[17]
  IC50: 550 nM
[18]
  half-life: 4.9 h
[19]
  Vd: 3.4 L/kg
[20]
  clearance: 3.17 mL/min/kg
[21]
  inhibition: Active
[22]
  IC50: 95 nM
[23]
  IC50: 100 nM
[24]
  IC50: 32 nM
[25]
  IC50: 110 nM
[26]
  IC50: 110 nM
[27]
  IC50: 110 nM
[28]
  IC50: 240 nM
[29]
  IC50: 3700 nM
[30]
  IC50: 190 nM
[31]
  IC50: 300 nM
[32]
  IC50: 60 nM
[33]
  IC50: 51 nM
[34]
  IC50: 96 nM
[35]
  IC50: 280 nM
[36]
  IC50: 1000 nM
